Results reported in publication PMC4091826 (Molecular Biology of the Cell, 2014).
One block for each molecule: values may come before it. No end group written: not given here.

Assays:
[1] = tested on: human mtHsp70; conditions: versus wild type; ref Goswami et al., 2010; cited from earlier work
[2] = tested on: human mtHsp70; conditions: ref Goswami et al., 2010; cited from earlier work
[3] = tested on: human mtHsp70; assay: Stimulation of ATPase activity by P5 peptide, human mtHsp70; format: biochemical; conditions: 250-fold molar excess of P5; Figure 1D
Summary of the method: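 Human mtHsp70[ATP] complexes were formed by incubating 100 μg protein with 50 μM ATP and 25 μCi [γ-32P]ATP on ice for 3 min in buffer A (25 mM HEPES-KOH pH 7.5, 100 mM KCl, 10 mM Mg(OAc)2). Complexes were isolated by Sephadex G50 (1 μM protein) and snap-frozen. Single-turnover hydrolysis was run at 25°C in buffer A, either alone (basal) or with P5 peptide.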

[4] = tested on: human mtHsp70; assay: Single-turnover basal ATPase assay, human mtHsp70; format: biochemical; conditions: 25°C, buffer A, versus wild type, Figure 1C
Summary of the method: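 Purified protein (100 μg) was loaded on ice for 3 min with 50 μM ATP and 25 μCi [γ-32P]ATP in buffer A (25 mM HEPES-KOH pH 7.5, 100 mM KCl, 10 mM Mg(OAc)2). Complexes were isolated immediately on Sephadex G50 and frozen in liquid nitrogen; they contained 1 μM protein. Hydrolysis was then run at 25°C in buffer alone, without stimulators.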

[5] = target: human mtHsp70, wild type, hexahistidine-tagged, purified (human, UniProt P38646 47-679); assay: fluorescence polarisation
Sequence of human mtHsp70, wild type, hexahistidine-tagged, purified (P38646 47-679): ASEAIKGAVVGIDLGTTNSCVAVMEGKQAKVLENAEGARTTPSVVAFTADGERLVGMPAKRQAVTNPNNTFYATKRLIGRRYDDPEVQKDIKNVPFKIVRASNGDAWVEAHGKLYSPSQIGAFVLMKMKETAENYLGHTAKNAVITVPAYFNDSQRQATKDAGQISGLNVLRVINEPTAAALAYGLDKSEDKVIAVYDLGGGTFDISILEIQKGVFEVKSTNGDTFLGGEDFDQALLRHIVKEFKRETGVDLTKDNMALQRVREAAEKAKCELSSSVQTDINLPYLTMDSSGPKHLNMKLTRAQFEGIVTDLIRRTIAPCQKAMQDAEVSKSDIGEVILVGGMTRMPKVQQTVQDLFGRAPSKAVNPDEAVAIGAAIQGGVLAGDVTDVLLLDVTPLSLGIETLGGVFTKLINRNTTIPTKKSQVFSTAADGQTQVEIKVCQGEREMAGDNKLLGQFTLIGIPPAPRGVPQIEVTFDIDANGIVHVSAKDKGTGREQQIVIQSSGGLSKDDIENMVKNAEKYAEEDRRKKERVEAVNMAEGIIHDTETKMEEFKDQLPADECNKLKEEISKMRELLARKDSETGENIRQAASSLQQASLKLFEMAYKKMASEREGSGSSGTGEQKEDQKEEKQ

[6] = target: Ssc1 D411R, purified (S. cerevisiae, UniProt P0CS90 24-654, D411R); assay: fluorescence polarisation
[7] = target: Ssc1 E467A-D411R, purified (S. cerevisiae, UniProt P0CS90 24-654, D411R | E467A); assay: fluorescence polarisation
[8] = target: T1, Ssc1 E467A, hexahistidine-tagged, purified (S. cerevisiae, UniProt P0CS90 24-654, E467A); assay: fluorescence polarisation
[9] = target: T2, Ssc1 (yeast mtHsp70), wild type, hexahistidine-tagged, purified (S. cerevisiae, UniProt P0CS90 24-654); assay: fluorescence polarisation
[10] = target: T1, Ssc1 E467A, hexahistidine-tagged, …; assay: fluorescence polarisation; remark: listed apart in the source
[11] = target: T2, Ssc1 (yeast mtHsp70), wild type, …; assay: fluorescence polarisation; remark: listed apart in the source
Target sequence in this assay (P0CS90 24-654): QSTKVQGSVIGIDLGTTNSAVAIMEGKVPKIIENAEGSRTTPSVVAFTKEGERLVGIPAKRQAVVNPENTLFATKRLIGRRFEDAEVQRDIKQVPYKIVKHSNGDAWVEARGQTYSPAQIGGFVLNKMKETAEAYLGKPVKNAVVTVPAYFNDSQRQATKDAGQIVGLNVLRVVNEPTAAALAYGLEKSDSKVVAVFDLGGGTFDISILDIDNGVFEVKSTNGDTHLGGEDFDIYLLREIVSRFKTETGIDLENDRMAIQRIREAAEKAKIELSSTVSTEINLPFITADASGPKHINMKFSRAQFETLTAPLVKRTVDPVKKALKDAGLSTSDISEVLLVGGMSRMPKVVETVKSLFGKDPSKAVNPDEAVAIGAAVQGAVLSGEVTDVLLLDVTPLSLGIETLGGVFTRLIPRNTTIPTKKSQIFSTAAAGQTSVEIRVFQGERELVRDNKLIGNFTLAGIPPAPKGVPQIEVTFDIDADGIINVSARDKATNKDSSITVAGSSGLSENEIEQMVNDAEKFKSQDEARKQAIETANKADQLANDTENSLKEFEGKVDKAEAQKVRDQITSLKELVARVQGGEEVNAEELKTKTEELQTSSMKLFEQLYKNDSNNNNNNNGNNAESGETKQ

[12] = target: T1, Ssc1 E467A, hexahistidine-tagged, …; assay: fluorescence polarisation; remark: listed apart in the source
[13] = target: T2, Ssc1 (yeast mtHsp70), wild type, …; assay: fluorescence polarisation; remark: listed apart in the source
[14] = tested on: Hsp60; assay: Hsp60 precursor accumulation assay; format: cell-based, S. cerevisiae; conditions: shift to 37°C for 2 h, immunoblot; Figure 6B
Summary of the method: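 Yeast strains were grown in YPD at 28°C to early log phase, then shifted to 37°C for 2 h. Cells equivalent to 2 OD A600 were taken before and after the shift and lysed in 0.1 N NaOH. Whole-cell extracts were run on SDS–PAGE and immunoblotted for Hsp60 to detect its precursor (p) and mature (m) forms.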

[15] = tested on: yeast cells; assay: Growth phenotype; format: cell-based, S. cerevisiae; conditions: minimal medium or 5-FOA medium, serial dilutions
[16] = tested on: Cytb2(47)-DHFR; assay: In vitro import kinetics of Cytb2; format: biochemical, S. cerevisiae; conditions: isolated mitochondria, 37°C preincubation; Figure 6, C and D
Summary of the method: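 Saturating purified precursor plus 8 mM each ATP and NADH added. Time points stopped with valinomycin, then proteinase K (quenched with PMSF). Anti-DHFR immunoblot; intermediate form plotted over time, maximum wild-type import set as 100%.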

[17] = tested on: Ssc1; assay: Limited proteolytic cleavage by trypsin; format: biochemical, S. cerevisiae; conditions: 1:100 (wt/wt) trypsin, 25°C, SDS-PAGE
[18] = tested on: mitochondrial mass; assay: Mitochondrial mass estimation by 10-N-nonyl acridine orange flow cytometry; format: cell-based, S. cerevisiae; conditions: in comparison to wild type; Figure 6E
Summary of the method: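 Per strain, cells equal to 0.2 OD at A600 were stained with 10-N-nonyl acridine orange, a cardiolipin-binding dye, and analysed by flow cytometry to estimate total mitochondrial mass.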

[19] = tested on: Ssc1; assay: ATP-induced substrate release by fluorescence anisotropy, Ssc1; format: biochemical, S. cerevisiae; conditions: 2.5 mM ATP, 5 μM Ssc1[F-P5], anisotropy decrease up to 5 min
[20] = tested on: Ssc1; assay: Single-turnover basal ATPase assay, Ssc1; format: biochemical, S. cerevisiae; conditions: 25°C, buffer A, versus wild type
[21] = tested on: Tim44; assay: Coimmunoprecipitation of Ssc1 with Tim44; format: binding, S. cerevisiae; conditions: mitochondrial lysates, anti-Ssc1, presence or absence of 1 mM ATP; Figure 6A
[22] = tested on: fluorescein-labeled P5 peptide (F-P5); assay: Fluorescence anisotropy equilibrium binding of F-P5 peptide to Ssc1 proteins; conditions: F-P5, versus wild type

Molecule: mtHsp70G489E
- elevated basal rate of ATP hydrolysis [1]: fivefold elevated
- loss in stimulation of ATPase activity by peptide substrates [2]: 70%
- stimulation of ATPase activity by P5 substrate peptide, in words [3]: marked decrease in stimulation of ATPase activity by P5 substrate peptide

Molecule: mtHsp70Q488A
- fold enhancement in basal ATPase activity [4]: 2.75 fold
- stimulation of ATPase activity by P5 substrate peptide, in words [3]: marked decrease in stimulation of ATPase activity by P5 substrate peptide

- binding result [5]: binds
- binding result [6]: binds
- binding result [7]: binds
- koff [8]: 0.0039 ± 0.000131 s⁻¹
- koff [9]: 0.0023 ± 3.47e-05 s⁻¹
- Kd [10]: 1750 ± 269 nM
- Kd [11]: 200 ± 37 nM
- kon [12]: 3400 M⁻¹ s⁻¹
- kon [13]: 14000 M⁻¹ s⁻¹
B1: fluorescein-labeled P5 peptide (peptide)
peptide: CALLLSAPRR
modifications: also: fluorescein label, position not given here

- fold reduced affinity for the substrate vs wild type [22]: ~8.6 fold
B2: E467A (protein)
chain: QSTKVQGSVIGIDLGTTNSAVAIMEGKVPKIIENAEGSRTTPSVVAFTKEGERLVGIPAKRQAVVNPENTLFATKRLIGRRFEDAEVQRDIKQVPYKIVKHSNGDAWVEARGQTYSPAQIGGFVLNKMKETAEAYLGKPVKNAVVTVPAYFNDSQRQATKDAGQIVGLNVLRVVNEPTAAALAYGLEKSDSKVVAVFDLGGGTFDISILDIDNGVFEVKSTNGDTHLGGEDFDIYLLREIVSRFKTETGIDLENDRMAIQRIREAAEKAKIELSSTVSTEINLPFITADASGPKHINMKFSRAQFETLTAPLVKRTVDPVKKALKDAGLSTSDISEVLLVGGMSRMPKVVETVKSLFGKDPSKAVNPDEAVAIGAAVQGAVLSGEVTDVLLLDVTPLSLGIETLGGVFTRLIPRNTTIPTKKSQIFSTAAAGQTSVEIRVFQGARELVRDNKLIGNFTLAGIPPAPKGVPQIEVTFDIDADGIINVSARDKATNKDSSITVAGSSGLSENEIEQMVNDAEKFKSQDEARKQAIETANKADQLANDTENSLKEFEGKVDKAEAQKVRDQITSLKELVARVQGGEEVNAEELKTKTEELQTSSMKLFEQLYKNDSNNNNNNNGNNAESGETKQ
- Hsp60 precursor accumulation, in words [14]: significant levels of Hsp60 precursor form as compared with wild type
- growth phenotype, in words [15]: viable at 30 °C but displayed temperature sensitivity at 34 and 37 °C
- rate of precursor translocation into mitochondria, in words [16]: impairment in translocation rate
- trypsin cleavage pattern, in words [17]: the 30-kDa bands were very unstable and rapidly degraded further into smaller-sized fragments
- reduction in mitochondrial mass [18]: 30%
- substrate (peptide) release upon ATP addition [19]: ~38%
- fold increase in basal ATPase activity [20]: 4.85 fold
- interaction with Tim44, in words [21]: interacted negligibly with Tim44 even in the absence of ATP
